Calls of active or inactive are those of the source. The calls are words filed in the database; no cut-off is given here.
Key:
[1] = tested on: MDA-MB-435; experiment: Antiproliferative activity against human MDA-MB-435 cells by sulforhodamine B assay; format: functional, cell-based
Procedure, shortened: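 SRB assay against cancer cells obtained from ATCC (MDA-MB-435, HeLa). IC50 is the concentration giving 50% inhibition of proliferation, taken as the mean of at least 3 independent experiments, each run in triplicate points.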

[2] = tested on: SK-OV-3; experiment: Antiproliferative activity against human SKOV3 cells expressing MDR1-6/6 by sulforhodamine B assay; format: functional, cell-based
Procedure, shortened: (§1)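 Antiproliferative read-out by sulforhodamine B assay. HeLa and SK-OV-3 cells were from ATCC; SK-OV-3 MDR-1-6/6 is the Pgp-overexpressing, MDR-1-transduced isogenic partner of the parental line. Each IC50 is the mean of at least 3 independent experiments, with triplicate points in each.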

[3] = tested on: SK-OV-3; experiment: Relative resistance, ratio of IC50 for human SKOV3 cells expressing MDR1-6/6 to IC50 for human SKOV3 cells; format: functional
Procedure, shortened: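 Relative resistance (Rr) is the SRB-derived IC50 in Pgp-overexpressing, MDR-1-transduced SK-OV-3 MDR-1-6/6 cells divided by the IC50 in parental SK-OV-3 cells.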

[4] = tested on: HeLa; experiment: Relative resistance, ratio of IC50 for human HeLa cells expressing tubulin 3beta to IC50 for human HeLa cells; format: functional
[5] = tested on: SK-OV-3; experiment: Antiproliferative activity against human SKOV3 cells by sulforhodamine B assay; format: functional, cell-based; procedure, shortened: as §1
[6] = tested on: HeLa; experiment: Antiproliferative activity against human HeLa cells expressing tubulin 3beta by sulforhodamine B assay; format: functional, cell-based
[7] = tested on: HeLa; experiment: Antiproliferative activity against human HeLa cells by sulforhodamine B assay; format: functional, cell-based; procedure, shortened: as §1
[8] = tested on: SF-295; experiment: Growth inhibition of human SF295 cells by sulforhodamine B assay; format: functional
[9] = tested on: COLO 205; experiment: Growth inhibition of human COLO205 cells by sulforhodamine B assay; format: functional
[10] = tested on: NCI-H460; experiment: Growth inhibition of human NCI-H460 cells by sulforhodamine B assay; format: functional
[11] = tested on: LOX IMVI; experiment: Growth inhibition of human LOXIMVI cells by sulforhodamine B assay; format: functional
[12] = tested on: SNB-75; experiment: Growth inhibition of human SNB75 cells by sulforhodamine B assay; format: functional
[13] = tested on: PC-3; experiment: Growth inhibition of human PC3 cells by sulforhodamine B assay; format: functional
[14] = tested on: K562; experiment: Growth inhibition of human K562 cells by sulforhodamine B assay; format: functional
[15] = tested on: IGROV-1; experiment: Growth inhibition of human IGROV1 cells by sulforhodamine B assay; format: functional
[16] = tested on: MCF7; experiment: Growth inhibition of human MCF7 cells by sulforhodamine B assay; format: functional
[17] = tested on: NCI/ADR-RES; experiment: Growth inhibition of human NCI/ADR-RES cells by sulforhodamine B assay; format: functional
[18] = tested on: HT-29; experiment: Growth inhibition of human HT-29 cells by sulforhodamine B assay; format: functional
[19] = tested on: SK-MEL-2; experiment: Growth inhibition of human SK-MEL-2 cells by sulforhodamine B assay; format: functional
[20] = tested on: A549; experiment: Growth inhibition of human A549 cells by sulforhodamine B assay; format: functional
[21] = tested on: SN12C; experiment: Growth inhibition of human SN12C cells by sulforhodamine B assay; format: functional
[22] = tested on: A498; experiment: Growth inhibition of human A498 cells by sulforhodamine B assay; format: functional
[23] = tested on: SF-268; experiment: Growth inhibition of human SF268 cells by sulforhodamine B assay; format: functional
[24] = tested on: MDA-MB-435; experiment: Cell cycle arrest in human MDA-MB-435 cells assessed as mitotic accumulation at 850 nM after 24 hrs using propidium iodide staining by flow cytometry; format: functional, cell-based
Procedure, shortened: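 Cells were then harvested, stained with Krishan's reagent (propidium iodide) and analysed by flow cytometry. Data are plotted as propidium iodide intensity versus number of events.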

[25] = tested on: UACC-62; experiment: Growth inhibition of human UACC62 cells by sulforhodamine B assay; format: functional
[26] = tested on: SK-MEL-5; experiment: Growth inhibition of human SK-MEL-5 cells by sulforhodamine B assay; format: functional
[27] = tested on: HOP-62; experiment: Growth inhibition of human HOP62 cells by sulforhodamine B assay; format: functional
[28] = tested on: KM12; experiment: Growth inhibition of human KM12 cells by sulforhodamine B assay; format: functional
[29] = tested on: SNB-19; experiment: Growth inhibition of human SNB19 cells by sulforhodamine B assay; format: functional
[30] = tested on: SW-620; experiment: Growth inhibition of human SW620 cells by sulforhodamine B assay; format: functional
[31] = tested on: TK-10; experiment: Growth inhibition of human TK10 cells by sulforhodamine B assay; format: functional
[32] = tested on: HCT-15; experiment: Growth inhibition of human HCT15 cells by sulforhodamine B assay; format: functional
[33] = tested on: NCI-H322M; experiment: Growth inhibition of human NCI-H322M cells by sulforhodamine B assay; format: functional
[34] = tested on: ACHN; experiment: Growth inhibition of human ACHN cells by sulforhodamine B assay; format: functional
[35] = tested on: MOLT-4; experiment: Growth inhibition of human MOLT4 cells by sulforhodamine B assay; format: functional
[36] = tested on: MDA-MB-231; experiment: Growth inhibition of human MDA-MB-231 cells by sulforhodamine B assay; format: functional
[37] = tested on: M14; experiment: Growth inhibition of human M14 cells by sulforhodamine B assay; format: functional
[38] = tested on: MDA-MB-468; experiment: Growth inhibition of human MDA-MB-468 cells by sulforhodamine B assay; format: functional
[39] = tested on: SK-OV-3; experiment: Growth inhibition of human SKOV3 cells by sulforhodamine B assay; format: functional
[40] = tested on: NCI-H522; experiment: Growth inhibition of human NCI-H522 cells by sulforhodamine B assay; format: functional
[41] = tested on: RXF 393; experiment: Growth inhibition of human RXF393 cells by sulforhodamine B assay; format: functional
[42] = tested on: HCC 2998; experiment: Growth inhibition of human HCC2998 cells by sulforhodamine B assay; format: functional
[43] = tested on: U-251; experiment: Growth inhibition of human U251 cells by sulforhodamine B assay; format: functional
[44] = tested on: SF-539; experiment: Growth inhibition of human SF539 cells by sulforhodamine B assay; format: functional
[45] = tested on: UO-31; experiment: Growth inhibition of human UO31 cells by sulforhodamine B assay; format: functional
[46] = tested on: DU-145; experiment: Growth inhibition of human DU145 cells by sulforhodamine B assay; format: functional
[47] = tested on: HOP-92; experiment: Growth inhibition of human HOP92 cells by sulforhodamine B assay; format: functional
[48] = tested on: MDA-MB-435; experiment: Cell cycle arrest in human MDA-MB-435 cells assessed as formation of aberrant mitotic spindles at 850 nM after 24 hrs using propidium iodide staining by flow cytometry; format: functional, cell-based
[49] = tested on: SK-MEL-28; experiment: Growth inhibition of human SK-MEL-28 cells by sulforhodamine B assay; format: functional
[50] = tested on: HL-60(TB); experiment: Growth inhibition of human HL-60(TB) cells by sulforhodamine B assay; format: functional
[51] = species: Bos taurus; experiment: Displacement of [3H]colchicine from bovine brain tubulin at 5 uM after 10 mins
[52] = tested on: OVCAR-4; experiment: Growth inhibition of human OVCAR4 cells by sulforhodamine B assay; format: functional
[53] = tested on: OVCAR-8; experiment: Growth inhibition of human OVCAR8 cells by sulforhodamine B assay; format: functional
[54] = tested on: EKVX; experiment: Growth inhibition of human EKVX cells by sulforhodamine B assay; format: functional
[55] = tested on: MDA-MB-435; experiment: Growth inhibition of human MDA-MB-435 cells by sulforhodamine B assay; format: functional
[56] = tested on: NCI-H23; experiment: Growth inhibition of human NCI-H23 cells by sulforhodamine B assay; format: functional
[57] = tested on: NCI-H226; experiment: Growth inhibition of human NCI-H226 cells by sulforhodamine B assay; format: functional
[58] = tested on: OVCAR-3; experiment: Growth inhibition of human OVCAR-3 cells by sulforhodamine B assay; format: functional
[59] = tested on: CCRF-CEM; experiment: Growth inhibition of human CCRF-CEM cells by sulforhodamine B assay; format: functional
[60] = tested on: OVCAR-5; experiment: Growth inhibition of human OVCAR5 cells by sulforhodamine B assay; format: functional
[61] = tested on: 786-0; experiment: Growth inhibition of human 786-0 cells by sulforhodamine B assay; format: functional
[62] = tested on: SR; experiment: Growth inhibition of human SR cells by sulforhodamine B assay; format: functional
[63] = Growth inhibition of human Hs 578T cells by sulforhodamine B assay; format: functional

For `COc1ccc(Nc2[nH]c(C)nc3nccc2-3)cc1`, the IC50 [1] was > 10 µM.

For `COc1cc2c(cc1O)CC[C@@H]1[C@@H]2CC[C@]2(C)[C@@H](O)CC[C@@H]12` [2-METHOXYESTRADIOL], the IC50 [2] was 2270 nM, the Ratio [3] was 2.6 and the Ratio [4] was 1. For the same molecule, the IC50 [5] was 867 nM and the IC50 [6] was 586 nM.

Molecule `COc1ccc(/C=C\c2cc(OC)c(OC)c(OC)c2)cc1OP(=O)(O)O` [FOSBRETABULIN] has an IC50 [7] of 4.7 nM, an IC50 [2] of 6.6 nM and a Ratio [3] of 1.5. It also gave a Ratio [4] of 1.2, an IC50 [5] of 4.5 nM and an IC50 [6] of 5.7 nM.

For `COc1ccc(Nc2nc(C)nc3c2CC(C)C3)cc1` (racemic), the IC50 [1] was > 10 µM.

`COc1ccc(N(C)c2nc(C)nc3[nH]ccc23)cc1` showed a GI50 [8] of 269 nM, a GI50 [9] of 243 nM and a GI50 [10] of 351 nM. For the same molecule, the GI50 [11] was 407 nM, the GI50 [12] was 185 nM and the GI50 [13] was 509 nM. The GI50 [14] was 179 nM, the GI50 [15] was 340 nM and the GI50 [16] was 314 nM. The GI50 [17] was 164 nM, the GI50 [18] was 279 nM and the GI50 [19] was 251 nM. For the same molecule, the GI50 [20] was 723 nM, the GI50 [21] was 854 nM and the GI50 [22] was 198 nM. For the same molecule, the GI50 [23] was 449 nM, the IC50 [7] was 270 nM and the Activity [24] was “Active”. For the same molecule, the GI50 [25] was 625 nM, the GI50 [26] was 177 nM and the GI50 [27] was 291 nM. The GI50 [28] was 181 nM, the GI50 [29] was 612 nM and the GI50 [30] was 246 nM. It also gave an IC50 [2] of 435 nM, a GI50 [31] of 390 nM and a GI50 [32] of 275 nM. The GI50 [33] was 428 nM, the GI50 [34] was 556 nM and the GI50 [35] was 503 nM. For the same molecule, the GI50 [36] was 1260 nM, the GI50 [37] was 218 nM and the GI50 [38] was 208 nM. It also gave a GI50 [39] of 248 nM, a GI50 [40] of 40.2 nM and a GI50 [41] of 226 nM. The GI50 [42] was 271 nM, the GI50 [43] was 440 nM and the GI50 [44] was 288 nM. The GI50 [45] was 307 nM, the GI50 [46] was 269 nM and the GI50 [47] was 4.8 µM. For the same molecule, the Activity [48] was “Active”, the GI50 [49] was 603 nM and the GI50 [50] was 190 nM. It also gave an inhibition [51] of 70%, a GI50 [52] of 7.73 µM and a GI50 [53] of 639 nM. The GI50 [54] was 875 nM, the GI50 [55] was 44.2 nM and the GI50 [56] was 438 nM. The GI50 [57] was 623 nM, the IC50 [5] was 278 nM and the GI50 [58] was 192 nM. For the same molecule, the GI50 [59] was 315 nM, the GI50 [60] was 1670 nM and the GI50 [61] was 433 nM. For the same molecule, the IC50 [6] was 186 nM, the GI50 [62] was 87.6 nM and the GI50 [63] was 249 nM.

Source: ChEMBL document CHEMBL1275390, “Synthesis and discovery of water-soluble microtubule targeting agents that bind to the colchicine site on tubulin and circumvent Pgp mediated resistance” (J Med Chem, 2010)
